Laboratory results as given in the M2OR odorant receptor database.
Residue numbers refer to the chain shown, from its start.

Legend:
Conditions in all cases: stereoisomer not certain
OR5BC C141R = system: T1, OR5BC C141R
T1 sequence (whole entry): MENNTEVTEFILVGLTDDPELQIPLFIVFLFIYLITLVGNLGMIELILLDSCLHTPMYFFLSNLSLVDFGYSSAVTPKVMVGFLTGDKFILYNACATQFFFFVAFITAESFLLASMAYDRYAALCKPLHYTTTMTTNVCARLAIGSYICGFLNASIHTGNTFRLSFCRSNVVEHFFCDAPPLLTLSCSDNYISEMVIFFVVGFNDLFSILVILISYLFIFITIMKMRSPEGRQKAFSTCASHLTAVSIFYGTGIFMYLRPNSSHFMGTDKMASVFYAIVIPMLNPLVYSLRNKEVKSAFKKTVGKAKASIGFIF
In short: (§1)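 Assay methods differ from source to source, frequently being transient luciferase assays in mammalian cell lines. For each receptor–molecule pair, the label responsive (active) applies when the original authors judged the measured signal statistically different from baseline, and non-responsive (inactive) applies otherwise.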

OR5BH L80I I85M = system: T2, OR5BH L80I I85M
T2 sequence (whole entry): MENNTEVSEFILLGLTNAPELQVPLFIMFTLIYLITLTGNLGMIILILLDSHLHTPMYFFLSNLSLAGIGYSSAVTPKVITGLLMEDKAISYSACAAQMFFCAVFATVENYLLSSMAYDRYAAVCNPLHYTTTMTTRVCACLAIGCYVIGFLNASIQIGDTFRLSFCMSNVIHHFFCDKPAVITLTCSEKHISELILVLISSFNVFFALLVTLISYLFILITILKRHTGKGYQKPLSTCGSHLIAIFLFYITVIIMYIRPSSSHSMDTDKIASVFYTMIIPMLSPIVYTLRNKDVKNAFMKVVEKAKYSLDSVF
In short: as §1

OR5BH L80I = system: T3, OR5BH L80I
T3 sequence (whole entry): T2 sequence (whole entry) with M85I
In short: as §1

OR5C1 (Homo sapiens) = molecular target: T4, OR5C1 (Homo sapiens) (UniProt Q8NGR4)
T4 sequence (whole entry): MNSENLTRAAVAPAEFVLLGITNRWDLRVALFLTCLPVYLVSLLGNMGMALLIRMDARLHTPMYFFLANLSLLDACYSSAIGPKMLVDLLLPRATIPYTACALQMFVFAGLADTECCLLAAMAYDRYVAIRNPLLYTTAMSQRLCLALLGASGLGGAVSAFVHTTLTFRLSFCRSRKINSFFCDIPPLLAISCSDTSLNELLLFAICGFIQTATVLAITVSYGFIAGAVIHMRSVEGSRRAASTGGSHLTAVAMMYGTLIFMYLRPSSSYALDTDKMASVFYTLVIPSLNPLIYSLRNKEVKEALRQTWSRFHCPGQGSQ
In short: as §1

OR5D13 (Homo sapiens) = molecular target: T5, OR5D13 (Homo sapiens) (UniProt Q8NGL4)
T5 sequence (whole entry): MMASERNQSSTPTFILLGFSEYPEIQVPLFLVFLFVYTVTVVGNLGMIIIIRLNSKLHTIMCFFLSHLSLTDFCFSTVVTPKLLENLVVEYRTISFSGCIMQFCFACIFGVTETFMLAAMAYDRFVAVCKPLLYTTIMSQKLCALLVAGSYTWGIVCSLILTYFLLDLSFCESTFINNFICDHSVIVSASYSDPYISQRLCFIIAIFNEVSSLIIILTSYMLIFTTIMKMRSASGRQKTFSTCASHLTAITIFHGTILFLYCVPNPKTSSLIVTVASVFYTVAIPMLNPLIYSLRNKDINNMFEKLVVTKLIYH
In short: as §1

OR5D14 (Homo sapiens) = molecular target: T6, OR5D14 (Homo sapiens) (UniProt Q8NGL3)
T6 sequence (whole entry): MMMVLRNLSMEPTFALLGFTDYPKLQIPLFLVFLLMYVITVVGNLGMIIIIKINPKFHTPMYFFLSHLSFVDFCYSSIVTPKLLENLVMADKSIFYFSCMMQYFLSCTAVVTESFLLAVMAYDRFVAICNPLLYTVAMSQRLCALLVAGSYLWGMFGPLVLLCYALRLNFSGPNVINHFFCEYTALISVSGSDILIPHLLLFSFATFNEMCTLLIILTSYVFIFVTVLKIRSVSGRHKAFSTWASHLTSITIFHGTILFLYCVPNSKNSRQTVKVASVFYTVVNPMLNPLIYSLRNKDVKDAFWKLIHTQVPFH
In short: as §1

OR5D16 (Homo sapiens) = molecular target: T7, OR5D16 (Homo sapiens) (UniProt Q8NGK9)
T7 sequence (whole entry): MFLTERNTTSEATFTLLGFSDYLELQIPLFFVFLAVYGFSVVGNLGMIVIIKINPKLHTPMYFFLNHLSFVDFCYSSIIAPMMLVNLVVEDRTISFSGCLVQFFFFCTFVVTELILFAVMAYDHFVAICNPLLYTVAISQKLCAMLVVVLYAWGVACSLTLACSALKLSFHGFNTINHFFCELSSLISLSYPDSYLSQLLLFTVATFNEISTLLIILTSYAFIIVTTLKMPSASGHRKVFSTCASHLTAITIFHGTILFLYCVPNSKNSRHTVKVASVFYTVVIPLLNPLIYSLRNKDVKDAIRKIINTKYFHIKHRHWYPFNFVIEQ
In short: as §1

OR5D18 (Homo sapiens) = molecular target: T8, OR5D18 (Homo sapiens) (UniProt Q8NGL1)
T8 sequence (whole entry): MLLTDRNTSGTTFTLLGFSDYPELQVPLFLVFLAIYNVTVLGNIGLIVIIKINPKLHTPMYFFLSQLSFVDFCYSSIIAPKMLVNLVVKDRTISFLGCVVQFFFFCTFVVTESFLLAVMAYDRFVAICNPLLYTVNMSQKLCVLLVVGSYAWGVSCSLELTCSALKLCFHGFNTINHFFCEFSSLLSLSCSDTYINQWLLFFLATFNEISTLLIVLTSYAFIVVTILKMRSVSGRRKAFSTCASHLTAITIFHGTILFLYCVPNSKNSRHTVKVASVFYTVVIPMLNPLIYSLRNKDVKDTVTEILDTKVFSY
In short: as §1

OR5DD C62Y = system: T9, OR5DD C62Y
T9 sequence (whole entry): T5 sequence (whole entry) with C62Y
In short: as §1

OR5DE S249A L290P = system: T10, OR5DE S249A L290P
T10 sequence (whole entry): T6 sequence (whole entry) with S249A, L290P
In short: as §1

OR5DG A156T = system: T11, OR5DG A156T
T11 sequence (whole entry): T7 sequence (whole entry) with A156T
In short: as §1

OR5DI = system: T12, OR5DI
T12 sequence (whole entry): T8 sequence (whole entry) with N136D
In short: as §1

OR5F1 (Homo sapiens) = molecular target: T13, OR5F1 (Homo sapiens) (UniProt O95221)
T13 sequence (whole entry): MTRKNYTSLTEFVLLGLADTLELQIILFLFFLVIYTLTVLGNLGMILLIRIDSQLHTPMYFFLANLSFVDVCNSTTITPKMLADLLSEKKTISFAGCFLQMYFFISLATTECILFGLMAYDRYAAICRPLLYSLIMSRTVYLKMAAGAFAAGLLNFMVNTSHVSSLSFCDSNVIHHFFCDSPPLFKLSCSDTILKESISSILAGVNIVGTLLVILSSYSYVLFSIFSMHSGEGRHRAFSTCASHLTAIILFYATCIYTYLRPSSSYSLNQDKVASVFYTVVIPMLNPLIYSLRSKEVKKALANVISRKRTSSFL
In short: as §1

OR5F1 = system: T14, OR5F1
T14 sequence (whole entry): T13 sequence (whole entry) with S294N
In short: as §1

OR5H1 (Homo sapiens) = molecular target: T15, OR5H1 (Homo sapiens) (UniProt A6NKK0)
T15 sequence (whole entry): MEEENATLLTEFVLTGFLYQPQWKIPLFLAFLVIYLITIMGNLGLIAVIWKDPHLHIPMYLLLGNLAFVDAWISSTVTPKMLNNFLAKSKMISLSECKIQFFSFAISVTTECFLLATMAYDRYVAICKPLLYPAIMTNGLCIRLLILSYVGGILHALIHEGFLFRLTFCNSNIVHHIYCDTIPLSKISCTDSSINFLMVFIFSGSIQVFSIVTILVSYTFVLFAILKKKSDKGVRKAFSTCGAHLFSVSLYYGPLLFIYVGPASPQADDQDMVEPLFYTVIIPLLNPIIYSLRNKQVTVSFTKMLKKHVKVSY
In short: as §1

OR5H1 F17L A30T H56Q = system: T16, OR5H1 F17L A30T H56Q
T16 sequence (whole entry): T15 sequence (whole entry) with F17L, A30T, H56Q
In short: as §1

OR5H14 (Homo sapiens) = molecular target: T17, OR5H14 (Homo sapiens) (UniProt A6NHG9)
T17 sequence (whole entry): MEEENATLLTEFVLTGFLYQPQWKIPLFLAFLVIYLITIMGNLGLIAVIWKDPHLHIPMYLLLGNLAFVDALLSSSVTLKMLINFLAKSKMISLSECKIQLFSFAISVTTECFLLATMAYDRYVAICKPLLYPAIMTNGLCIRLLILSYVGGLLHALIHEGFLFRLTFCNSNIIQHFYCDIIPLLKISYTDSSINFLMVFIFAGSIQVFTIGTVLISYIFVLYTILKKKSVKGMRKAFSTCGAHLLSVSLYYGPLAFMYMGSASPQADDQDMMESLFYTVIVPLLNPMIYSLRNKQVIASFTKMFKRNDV
In short: as §1

OR5H15 (Homo sapiens) = molecular target: T18, OR5H15 (Homo sapiens) (UniProt A6NDH6)
T18 sequence (whole entry): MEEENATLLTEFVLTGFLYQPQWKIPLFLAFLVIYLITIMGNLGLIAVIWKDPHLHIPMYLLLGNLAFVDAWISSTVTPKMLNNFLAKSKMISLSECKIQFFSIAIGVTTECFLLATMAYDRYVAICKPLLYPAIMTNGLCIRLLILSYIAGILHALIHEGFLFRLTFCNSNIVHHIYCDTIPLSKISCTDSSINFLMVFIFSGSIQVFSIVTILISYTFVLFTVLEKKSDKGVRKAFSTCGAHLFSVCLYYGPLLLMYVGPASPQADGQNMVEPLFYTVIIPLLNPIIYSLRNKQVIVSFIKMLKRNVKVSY
In short: as §1

OR5G3 (Homo sapiens) = OR5G3 (Homo sapiens) (UniProt P0C626)
Chain of OR5G3 (Homo sapiens) (P0C626 whole entry): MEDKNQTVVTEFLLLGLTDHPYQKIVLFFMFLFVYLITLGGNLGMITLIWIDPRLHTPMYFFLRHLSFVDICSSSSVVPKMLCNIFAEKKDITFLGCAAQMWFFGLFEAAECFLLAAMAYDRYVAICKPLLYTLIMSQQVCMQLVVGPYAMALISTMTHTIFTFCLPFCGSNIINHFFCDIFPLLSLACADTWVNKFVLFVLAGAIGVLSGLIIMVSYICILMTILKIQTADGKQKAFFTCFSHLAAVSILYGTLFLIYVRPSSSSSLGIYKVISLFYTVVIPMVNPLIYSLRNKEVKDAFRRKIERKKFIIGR
In short: as §1

OR5H1 T181N = system: T19, OR5H1 T181N
T19 sequence (whole entry): T15 sequence (whole entry) with T181N
In short: as §1

Measured: odorant receptor agonist call

CCCCCCC=CCCC=O
not listed: OR5G3 (Homo sapiens) | OR5H1 T181N
inactive: all other assays above

CC(=O)c1c(C)c([N+](=O)[O-])c(C(C)(C)C)c([N+](=O)[O-])c1C
inactive: OR5C1 (Homo sapiens) | OR5D13 (Homo sapiens) | OR5D14 (Homo sapiens) | OR5D16 (Homo sapiens) | OR5D18 (Homo sapiens) | OR5F1 (Homo sapiens) | OR5G3 (Homo sapiens) | OR5H14 (Homo sapiens) | OR5H15 (Homo sapiens)

CC(CO)CS (stereo unspecified)
inactive: OR5C1 (Homo sapiens) | OR5D13 (Homo sapiens) | OR5D14 (Homo sapiens) | OR5D16 (Homo sapiens) | OR5D18 (Homo sapiens) | OR5F1 (Homo sapiens) | OR5H1 (Homo sapiens) | OR5H14 (Homo sapiens) | OR5H15 (Homo sapiens)

CC1CCCCCCCCCCCCC(=O)C1 (stereo unspecified)
inactive: OR5C1 (Homo sapiens) | OR5D13 (Homo sapiens) | OR5D14 (Homo sapiens) | OR5D16 (Homo sapiens) | OR5D18 (Homo sapiens) | OR5F1 (Homo sapiens) | OR5G3 (Homo sapiens) | OR5H14 (Homo sapiens) | OR5H15 (Homo sapiens)

CC1=C(O)C(=O)OC1C (stereo unspecified)
not listed: OR5G3 (Homo sapiens)
inactive: all other assays above

CCCCCC(S)C(C)CO (stereo unspecified)
inactive: OR5C1 (Homo sapiens) | OR5D13 (Homo sapiens) | OR5D14 (Homo sapiens) | OR5D16 (Homo sapiens) | OR5D18 (Homo sapiens) | OR5F1 (Homo sapiens) | OR5H1 (Homo sapiens) | OR5H14 (Homo sapiens) | OR5H15 (Homo sapiens)

CC1=C(O)C(=O)C(C)O1 (stereo unspecified)
not listed: OR5G3 (Homo sapiens)
inactive: all other assays above

CCCC(S)CCOC(C)=O (stereo unspecified)
not listed: OR5G3 (Homo sapiens)
inactive: all other assays above
